Source: PubChem (several laboratories)
DAT uptake mod = modulates human dopamine transporter uptake under cocaine. Q01959. LLC-PK1 hDAT cells, [14C]-dopamine uptake with cocaine IC80; actives deviate in either direction. B-score at 10 µM. 1.3% of 110,000 active;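 active = Z score or B-score, a plate-position-corrected score, falls beyond the plate's 99.7% confidence bounds, in either direction; inactive = both scores lie inside the 99.7% bounds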;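 also: scored against the spread of the other compound wells on the same plate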
Target sequence (Q01959 whole entry, looked up): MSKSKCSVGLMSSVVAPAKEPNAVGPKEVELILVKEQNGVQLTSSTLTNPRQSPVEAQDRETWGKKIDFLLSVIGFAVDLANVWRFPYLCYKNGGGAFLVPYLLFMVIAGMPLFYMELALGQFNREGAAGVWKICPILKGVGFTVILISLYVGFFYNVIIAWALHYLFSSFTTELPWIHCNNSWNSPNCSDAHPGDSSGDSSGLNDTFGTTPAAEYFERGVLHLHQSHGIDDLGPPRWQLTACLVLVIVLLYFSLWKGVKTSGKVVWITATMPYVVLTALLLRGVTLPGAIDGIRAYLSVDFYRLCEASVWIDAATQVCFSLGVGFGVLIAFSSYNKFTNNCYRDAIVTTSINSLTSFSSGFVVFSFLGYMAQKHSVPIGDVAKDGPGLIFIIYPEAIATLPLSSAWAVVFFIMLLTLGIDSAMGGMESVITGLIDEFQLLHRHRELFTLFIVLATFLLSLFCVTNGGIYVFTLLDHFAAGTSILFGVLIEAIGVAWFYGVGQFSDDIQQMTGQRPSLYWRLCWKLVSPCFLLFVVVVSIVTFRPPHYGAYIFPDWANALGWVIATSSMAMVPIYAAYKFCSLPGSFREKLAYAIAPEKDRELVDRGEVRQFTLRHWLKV
Measles CPE = protection of cells from measles virus | protection (pct of control), % at 4 µM | 1.5% of 140,000 active | Measles virus-infected cells, CPE protection, absorbance | AID 841; in the data active = protection mostly above about 24%, no sharp cut-off; inactive = mostly below about 26%
WT yeast gro inh = growth inhibition of WT yeast, mitochondrial fusion screen | mitochondrial fusion phenotypic screen, WT strain | 2.1% of 190,000 active | inhibition, % at 10 µM | AID 1362; in the data active = inhibition above about 58%; tested in S. cerevisiae
Yeast lifespan up = extends the lifespan of yeast | S. cerevisiae growth with nicotinamide, OD615; deaD strain in restrictive glucose medium | inhibition of the nicotinamide effect, % at 10 µM | 0.68% of 130,000 active | AID 775;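 active = inhibition above a set limit, placed 3 SD over the median of all compounds, cut at about 26% in these data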;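 also: 0% = nicotinamide-treated wells and 100% = cells grown without nicotinamide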
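Buffer or medium: CSMM-D glucose medium, restrictive; test system: modified budding yeast, DeaD strain; compound: single dose 10 µM compound, 0.25% DMSO; schedule: culture preincubation 4 h, compound exposure 48 h, both 30 °C; detection: optical density (absorbance) at 615 nm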
RAM network inh = yeast RAM network inhibition; S. cerevisiae dse1pr::URA3 reporter, 5-FOA growth OD615, 2 d; analog-sensitive cbk1-as2 kinase mutant strain; inhibition, % at 50 µM; 1.8% of 190,000 active; AID 868;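 active = inhibition above a set limit, 3 SD over mean compound inhibition, cut at about 8.4% in these data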;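 also: 0% = DMSO-only wells with no growth and 100% = 10 µM 1-NA-PP1 full growth; inhibition rescues growth on 5-FOA so higher OD means more RAM inhibition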
BB579 growth dn = reduces growth of yeast BB579 in restrictive medium; S. cerevisiae BB579 growth, OD615, 48 h; inhibition, % at 10 µM; 0.51% of 140,000 active;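 active = inhibition above a set limit, 3 SD over the mean compound inhibition, cut at about 44% in these data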
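Material: Saccharomyces cerevisiae DeaD strain BB579, replicative lifespan model yeast; buffer or medium: CSMM-D restrictive synthetic medium containing dextrose (glucose); compound: 10 µM single dose, DMSO 0.25%; timing: 48 h compound exposure at 30 °C after 4 h preincubation; signal: turbidity as optical density at 615 nm; benchmarks: positive control amphotericin B 10 µg/mL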
Numbers without * were called inactive. Rows were chosen to be rich in hits. Some 6.1% of all compounds tested hit in one or more screens of this group.

For CC(=O)Nc1sc2c(c1-c1nc3ccccc3s1)CCN(C(C)C)C2 the results were WT yeast gro inh 58* and RAM network inh -1.
`CCOc1nc(SCCOc2ccccc2)nc(N(C)C)n1` gave DAT uptake mod -0.74, Measles CPE 1, WT yeast gro inh 32, Yeast lifespan up -8, RAM network inh -1 and BB579 growth dn -11.
CC(C)CCOc1ccc(C2CC(=O)N(C)C2=O)cc1 (stereo unspecified) was read as WT yeast gro inh -8 and RAM network inh -1.
COc1cccc(/C=C/C(=C2/C(=O)N(c3ccccc3)N=C2C)c2ccc(C)cc2)c1OC was read as WT yeast gro inh 0, Yeast lifespan up 2, RAM network inh 4 and BB579 growth dn -18.
CCCCn1nnc(NC(=O)c2ccc(-c3cccc(Cl)c3)o2)n1 was read as DAT uptake mod 1.4, Measles CPE 6, WT yeast gro inh 35, Yeast lifespan up -19, RAM network inh 8.4* and BB579 growth dn -39.
Screening Cc1cccc(-c2cc(C(=O)N3CCCc4ccccc43)c3ccccc3n2)c1 returned Measles CPE 11, WT yeast gro inh 39, Yeast lifespan up 5, RAM network inh 4 and BB579 growth dn 2.
`O=c1[nH]c2ccccc2c(O)c1O` gave DAT uptake mod -0.28, WT yeast gro inh -5 and RAM network inh 0.
`COCCCN(C(=S)Nc1ccc(C)cc1Cl)C(C)c1ccncc1` (stereo unspecified) gave Measles CPE 5, WT yeast gro inh -1, Yeast lifespan up 15, RAM network inh 0 and BB579 growth dn -35.
CN1\C(=C/C=C/C=C/C=[N+](C)C)C(C)(C)c2ccccc21 was read as WT yeast gro inh 92* and RAM network inh 1.
`N#C/C(=C\C=C\c1ccccc1[N+](=O)[O-])C(=O)NC1CCCCC1` gave WT yeast gro inh 6 and RAM network inh 4.
`Cc1ncoc1C(=O)N1CCCC(C(=O)c2ccc(-c3ccccc3)cc2)C1` (stereo unspecified) gave WT yeast gro inh 68* and RAM network inh 0.
For CC(C1CC2CCC1C2)n1c(-c2ccco2)n[nH]c1=S (stereo unspecified) the results were WT yeast gro inh 72* and RAM network inh 0.
Screening CCC1SC(CC)C(=O)N(CC(=O)NCCc2ccccc2)C1=O (stereo unspecified) returned WT yeast gro inh -2 and RAM network inh 1.
Screening OCCCn1c(C(CO)Nc2nc(-c3ccc(Cl)cc3)cs2)nc2ccccc21 (stereo unspecified) returned DAT uptake mod 2.5*.
Screening COc1cc(/C=C2\SC(=S)N(CC(=O)Nc3ccccn3)C2=O)cc(OC)c1OC returned Measles CPE 8, WT yeast gro inh -6, Yeast lifespan up -4, RAM network inh 6 and BB579 growth dn -38.
CCCCCCCCn1c(=O)c(C(=O)OCC)c(O)c2ccccc21 was read as DAT uptake mod 0.2, Measles CPE 18, WT yeast gro inh 32, Yeast lifespan up 39*, RAM network inh 0 and BB579 growth dn 16.
CC1=C(C(=O)Nc2ccc(C)cn2)C(c2cnn(C)c2)C2=C(CCCC2=O)N1 (stereo unspecified) was read as Measles CPE 2, WT yeast gro inh -8, Yeast lifespan up 3, RAM network inh 3 and BB579 growth dn -44.
CC(C)(C)OC(=O)N1CCC[C@H]1C(=O)NCc1ccc(Cl)cc1Cl was read as WT yeast gro inh -10 and RAM network inh 0.
Cc1cccc(NC(=O)c2c(O)c3cccc4c3n(c2=O)CCC4)n1 was read as DAT uptake mod -1, Measles CPE 22, WT yeast gro inh 9, Yeast lifespan up 74*, RAM network inh 0 and BB579 growth dn -72.
`C=CCc1cccc(/C=N/NC(=O)CNc2cccc3ccccc23)c1O` gave Measles CPE 16, WT yeast gro inh 62*, Yeast lifespan up -4, RAM network inh 3 and BB579 growth dn -36.
Screening Cc1ccc(S(=O)(=O)N2CCCCCC2)cc1[N+](=O)[O-] returned Measles CPE 12, WT yeast gro inh -8, Yeast lifespan up 8, RAM network inh 1 and BB579 growth dn -51.
For O=C(Nc1ccc(OC(F)F)c(Cl)c1)C(c1ccccc1)c1ccccc1 the results were Measles CPE 6, WT yeast gro inh 45, Yeast lifespan up 2, RAM network inh 9.6* and BB579 growth dn -25.
`O=C(c1ccco1)c1coc2c1cc(O)c1ccccc12` gave WT yeast gro inh -3 and RAM network inh 5.
`Cn1cc(C(=O)C(F)(F)F)c2ccccc21` gave DAT uptake mod 0.26, Measles CPE 53*, WT yeast gro inh 2, Yeast lifespan up -22, RAM network inh 2 and BB579 growth dn -36.
Screening O=C(c1ccco1)N(Cc1ccccc1)c1cccc([N+](=O)[O-])c1 returned WT yeast gro inh 23 and RAM network inh 1.
`C=CCOc1ccc2ccccc2c1CNCCCN1CCOCC1` gave Measles CPE 24, WT yeast gro inh 64*, Yeast lifespan up -21, RAM network inh 0 and BB579 growth dn -33.
`CCCC(C)NC(=O)COc1ccc(Sc2ccc(OCC(=O)NC(C)CCC)cc2)cc1` (stereo unspecified) gave Measles CPE 21, WT yeast gro inh 4, Yeast lifespan up 7, RAM network inh 10* and BB579 growth dn -54.
For O=C(O)c1ccc(C=C(c2nc3ccccc3s2)c2nc3ccccc3s2)cc1 the results were WT yeast gro inh 74* and RAM network inh 2.
For Oc1c(Cl)cc(Cl)cc1/C=C/c1ccc2cccc(O)c2n1 the results were WT yeast gro inh 51 and RAM network inh 4.
CCOC(=O)C1CCN(c2nc(-c3ccc(C)cc3)nc3ccccc23)CC1 was read as WT yeast gro inh 71* and RAM network inh 2.
COc1ccc(Cc2nc(C(=O)Nc3ccccc3)cs2)cc1 was read as DAT uptake mod -1.8, Measles CPE 66*, Yeast lifespan up -20, RAM network inh 1 and BB579 growth dn 0.
Screening COC(=O)[C@@H]1C[C@H]1[C@@H](NC(=O)c1ccccc1)c1ccccc1 returned DAT uptake mod -0.74, Measles CPE 4, WT yeast gro inh -9, Yeast lifespan up -2, RAM network inh 0 and BB579 growth dn -6.
